This passage reports Activity and IC50 results from ChEMBL document CHEMBL1155063 (Bioorg Med Chem, 2008).

Assay [1] has as its target T1, Telomerase reverse transcriptase (Homo sapiens, UniProt O14746). Kind of assay: Inhibition of telomerase in human H1299 cells at 1 to 20 uM by TRAP assay. It is filed as cell-based. The procedure, abridged: (§1)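 Modified TRAP assay using 2 µg total lysate from H1299 lung cancer cells as the telomerase source. Compounds were tested at 1, 5, 10 and 20 µM. Products were resolved on 10% polyacrylamide gels and stained with SYBR Green. A Taq-polymerase internal control was included, along with positive and negative controls.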

Assay [2] concerns the target T1, Telomerase reverse transcriptase. Kind of assay: Inhibition of G-quadruplex-induced human TERT in H1299 cells by TRAP assay. It is filed as cell-based. The procedure, abridged: as §1

Active and inactive are the calls of the source. The rule behind the calls is not given here.

T1 sequence (O14746 whole entry): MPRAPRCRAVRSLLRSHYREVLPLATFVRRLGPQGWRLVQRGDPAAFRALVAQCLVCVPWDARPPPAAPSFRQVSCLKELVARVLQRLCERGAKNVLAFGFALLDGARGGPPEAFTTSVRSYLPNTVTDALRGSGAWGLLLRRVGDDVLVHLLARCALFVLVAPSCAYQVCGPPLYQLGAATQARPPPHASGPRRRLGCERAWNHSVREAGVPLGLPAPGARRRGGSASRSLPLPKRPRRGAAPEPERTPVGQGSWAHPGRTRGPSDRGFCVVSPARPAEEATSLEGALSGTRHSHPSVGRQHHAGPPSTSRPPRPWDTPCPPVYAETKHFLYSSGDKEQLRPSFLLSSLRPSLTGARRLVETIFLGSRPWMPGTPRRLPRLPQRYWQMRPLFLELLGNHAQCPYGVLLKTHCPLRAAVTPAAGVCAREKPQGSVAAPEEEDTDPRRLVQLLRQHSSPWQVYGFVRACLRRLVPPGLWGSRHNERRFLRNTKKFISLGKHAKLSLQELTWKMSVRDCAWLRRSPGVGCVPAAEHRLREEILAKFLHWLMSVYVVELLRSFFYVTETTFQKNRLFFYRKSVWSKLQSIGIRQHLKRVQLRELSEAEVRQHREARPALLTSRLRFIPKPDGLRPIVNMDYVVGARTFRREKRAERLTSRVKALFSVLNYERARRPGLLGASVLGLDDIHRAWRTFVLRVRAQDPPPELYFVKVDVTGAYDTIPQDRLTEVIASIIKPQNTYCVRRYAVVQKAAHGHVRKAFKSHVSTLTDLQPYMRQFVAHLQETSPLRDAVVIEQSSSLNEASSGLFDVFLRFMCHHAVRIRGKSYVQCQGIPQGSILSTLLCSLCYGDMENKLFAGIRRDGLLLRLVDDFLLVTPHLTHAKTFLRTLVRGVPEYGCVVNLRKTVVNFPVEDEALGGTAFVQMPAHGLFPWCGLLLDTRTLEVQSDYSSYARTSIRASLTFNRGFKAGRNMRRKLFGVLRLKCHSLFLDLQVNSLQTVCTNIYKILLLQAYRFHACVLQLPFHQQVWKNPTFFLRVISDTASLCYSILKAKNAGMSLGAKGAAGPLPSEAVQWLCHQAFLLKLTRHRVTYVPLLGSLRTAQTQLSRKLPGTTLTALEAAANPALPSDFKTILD

On to `O=C(CCN1CCCC1)Nc1ccc2c(c1)C(=O)c1cc(NC(=O)CCN3CCCC3)ccc1C2=O`, for which, in assay [1], the outcome was Active. Besides, in assay [2], the IC50 turned out to be 6.7 µM.

For `CCN(CC)CCC(=O)Nc1ccc2c(c1)C(=O)c1cc(NC(=O)CCN(CC)CC)ccc1C2=O`, the outcome in assay [1] was Active.

The IC50 is the concentration needed to halve the response being measured. A lower IC50 goes with greater potency in that assay.
